# Rows were chosen to be rich in hits. Some 4% of all compounds tested hit in one or more screens of this group.
# TAAR1 antagonist: human TAAR1 antagonists, primary screen, Fluo-8 calcium fluorescence, CHO RD-HGA16 cells | Trace amine-associated receptor 1 (Homo sapiens), Q96RJ0 | antagonist | inhibition, % at 3 µM | hit rate 1.5% among 360,000 | AID 624466, 2012;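 active = inhibition above a per-plate cutoff, the mean inhibition of test compounds on that plate plus 3 SD, cut at about 49% in these data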;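 also: 0% = DMSO plus EC80 beta-PEA response and 100% = DMSO alone without agonist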
#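 System: RD-HGA16 CHO cells with stable hTAAR1 and Gα16 | Probe or stimulus: EC80 β-phenethylamine stimulus | Dosing: 3 µM, single point | Times: Dye loading 75 min at 37 °C, then 30 min room temperature | Measured by: Fluo-8 calcium-sensitive fluorescence | Read-out basis: % inhibition of agonist calcium response | Replicates: n of 1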
# NTR1 ag: agonists of human NTR1, primary screen, imaging, U2OS cells, beta-arrestin-GFP, high content; NTR1-U2OS beta-arrestin-GFP spot imaging, agonist mode; activation, % at 20 µM; hit rate 0.17% among 330,000; AID 493036, 2011;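 active = activation at or above 40% of the spot to cytoplasm intensity ratio, with at least 20 cells analyzed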;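 also: 0% = DMSO without peptide and 100% = 100 nM NTR1 peptide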
# Target sequence (P30989 whole entry, looked up): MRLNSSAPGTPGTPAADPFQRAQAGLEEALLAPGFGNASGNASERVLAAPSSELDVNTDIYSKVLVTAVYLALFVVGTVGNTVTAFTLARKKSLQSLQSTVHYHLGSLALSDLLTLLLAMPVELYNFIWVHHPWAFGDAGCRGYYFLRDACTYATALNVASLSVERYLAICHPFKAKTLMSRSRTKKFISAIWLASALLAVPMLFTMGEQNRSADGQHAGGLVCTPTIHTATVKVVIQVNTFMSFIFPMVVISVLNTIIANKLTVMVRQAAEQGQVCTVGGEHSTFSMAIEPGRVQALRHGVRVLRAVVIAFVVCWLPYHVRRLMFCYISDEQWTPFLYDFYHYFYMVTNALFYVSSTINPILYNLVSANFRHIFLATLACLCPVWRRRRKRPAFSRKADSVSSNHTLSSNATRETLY
# OX1R antag-1: antagonists of human orexin 1 receptor (OX1R). Orexin/Hypocretin receptor type 1 (Homo sapiens), O43613. OX1R-expressing cells, FRET antagonist read-out. inhibition, % at 6.6 µM. hit rate 1.8% among 330,000; in the data active = inhibition mostly above about 38%, no sharp cut-off; inactive = mostly below about 40%;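 also: 0% = agonist challenge alone and 100% = reference antagonist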
# TAAR1 ag: human TAAR1 agonists, primary screen, Fluo-8 calcium fluorescence, CHO RD-HGA16 cells. hit rate 0.99% among 360,000. activation, % at 3 µM. Trace amine-associated receptor 1 (Homo sapiens), Q96RJ0. vehicle wells 0%, saturating PEA agonist 100%;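 active = activation above the mean activation of all test compounds in the run plus 3 SD, cut at about 38% in these data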
#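 test system = CHO RD-HGA16 cells carrying human TAAR1 plus Gα16 | schedule = 17-24 h seeding, 75 min 37 °C dye, 30 min RT | compound dosing = 3 µM single concentration | control set = DMSO and PEA EC100 | replicates = n 1 | signal = Fluo-8 fluorescence, 5 s baseline then 140 s kinetic read | measure = percent activation vs PEA EC100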
# OX1R antag-2: OX1R (HCRTR1) antagonists, primary screen, fluorescence, CHO/OX1R cells, Fluo-8 calcium, orexin A | Fluo-8 calcium fluorescence | Orexin/Hypocretin receptor type 1 (Homo sapiens), O43613 | hit rate 0.43% among 330,000 | inhibition, % at 5 µM;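 active = inhibition above its plate's threshold, mean inhibition of all tested compounds on the plate plus 3 SD, cut at about 37% in these data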;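 also: 0% = orexin A challenge wells and 100% = SB-334867-A antagonist wells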
# CHO parental Ca: ATP-evoked calcium signal inhibitors, parental CHO, primary screen, counter-screen for OX1R antagonist project, cell-based, fluorescence, Fluo-8 calcium dye. hit rate 0.63% among 330,000. AID 463079, 2010. inhibition, % at 5.6 µM. parental CHO-K1, ATP-induced calcium, Fluo-8 fluorescence;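 active = inhibition above that plate's mean sample inhibition plus 3 SD, cut at about 26% in these data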;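 also: 0% = ATP-challenged DMSO wells and 100% = DMSO wells without ATP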
#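 material = parental CHO cells | also added = ATP as calcium-mobilizing challenge | dosing = single point at 5.6 µM | detection = intracellular calcium via Fluo-8 no-wash fluorescent dye | read-out = % inhibition | benchmarks = low control ATP plus DMSO, high control DMSO only | repeats = one well per compound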
# * = called active by the depositor; x = not tested or not shown; ! = not confirmed by another sample.
SMILES,TAAR1 antagonist,NTR1 ag,OX1R antag-1,TAAR1 ag,OX1R antag-2,CHO parental Ca
Cc1sc2ncnc(NCCc3ccc(S(N)(=O)=O)cc3)c2c1C,24,2,37,6,20,53*
CC(C)CC1O[C@@H](C)[C@@H]2CN3CCc4c([nH]c5ccccc45)[C@@H]3C[C@@H]2N1C (stereo not given in full),-22,x,x,2,x,x
O=C(Nc1ccc(Cl)cc1C(F)(F)F)c1ccccc1Cl,-3,0,16,-1,-8,-18
CCCC(=O)Nc1ccc2oc(-c3ccncc3)nc2c1,9,-2,15,12,-9,-2
CCn1c(SCC(=O)NC2CC2)nnc1-c1ccc(OC)cc1,-26,0,6,2,-14,15
O=S1(=O)CCSC[C@@H](CN2CCCC2)N1,-29,x,x,4,x,x
O=C(O)c1cccc(NC2=C(N3CCOCC3)C(=O)c3ccccc3C2=O)c1,3,1,24,1,12,3
O=c1c2c([N+](=O)[O-])cc([N+](=O)[O-])cc2nc2ccccn12,-3,0,73*,-1,3,-5
Cc1ccccc1Cn1c(C)nc2ccccc21,13,1,64,3,13,41*
COC(=O)[C@]12CCCCC=C1N(Cc1ccc3c(c1)OCO3)C(=O)[C@H](CC(=O)NCC1CCCCC1)C2,50*,x,x,6,x,x
CCN1C(=O)/C(=C2/C=CC=CN2C)SC1=S,-5,-2,46*,6,4,5
COc1ccc(NC(=O)CSc2nc(=O)n(CCN(C)C)c3c2CCCC3)cc1OC,-14,-2,3,0,-36,-23
CC(C)(C)OC(=O)NCCCCCNC(=O)c1nc[nH]c1C(=O)N1CCN(c2ccccc2)CC1,50*,-1,8,21,-6,-12
C=CCc1cc(Cl)ccc1OC(=O)Nc1cccc(Cl)c1,-3,2,27,11,8,27
COc1ccc(S(=O)(=O)N2CCOCC2)cc1NC(=O)COC(=O)CC1CC2CCC1C2 (stereo not given),9,1,12,4,12,-17
O=C(COC(=O)c1c2c(nc3ccccc13)/C(=C/c1cccc([N+](=O)[O-])c1)CCC2)NC1CCS(=O)(=O)C1 (stereo not given),51*,0,30,11,15,10
Cc1ccc(S(=O)(=O)N2c3ccccc3-c3c(ssc3=S)C2(C)C)cc1,-25,9,88*,0,42*,-30
CN(C)CCOc1ccc(-c2c(-c3ccccc3)sc3ccccc23)cc1,42,1,10,27,64*,49*
CN(C(=O)Cn1nc(Cl)ccc1=O)C1CCCN(Cc2ccccc2F)C1 (stereo not given),-5,2,10,4,-4,-4
C=CCN1C(=O)c2ccc(C(=O)N(C)CC(=O)Nc3ccc(Br)cc3C)cc2C1=O,-31,0,22,2,-17,-28
CC(=O)Nc1cc(-c2ccc(N)cc2)cn2c(-c3cccc(C(F)(F)F)c3)cnc12,34,x,x,4,x,x
CCOc1ccccc1N(CC(=O)NC1CCCCC1)S(=O)(=O)c1ccccc1,6,2,38,-2,-9,-31
CS(=O)(=O)c1ccc(C(=O)OCC(=O)NC(=O)C2CCCCC2)cc1[N+](=O)[O-],15,17,49*,3,6,17
CSCCC(NS(=O)(=O)c1ccc2c(c1)OCCO2)C(=O)N(C)Cc1ccccc1F (stereo not given),55*,1,9,31,-19,-18
COc1ccccc1N1CCN(C(=O)c2cc3c(C)nc4ccccc4c3o2)CC1,54*,9,23,5,-15,-12
CC(C)(C)CC(=O)N[C@@H](Cc1ccccc1)c1nc2ccccc2[nH]1,x,2,5,x,-32,-21
O=C(O)CCc1ccc(-c2ccccc2)n1NC(=O)c1sc2ccccc2c1Cl,1,-1,41*,3,-15,-3

# Screening data (PubChem BioAssay)
